In the library only some 1.4% were active in any assay of this set; here they are far more common.
GSIS activator – GLuc luminescence reporter in INS-1E cells, primary screen for activators of glucose-dependent secretion of insulin; AID 743287, 2014; 0.61% of 370,000 active; INS-1E GLuc reporter insulin secretion, 2-3 h; activation, % at 16.6 µM;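 active = lowest replicate activation of at least 40%, so every replicate reaches that level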
CDK5 inh – inhibitors of human CDK5/p35 kinase, primary screen, biochemical, single concentration; inhibition, % at 10 µM; Cyclin-dependent kinase 5 (Homo sapiens) + Cyclin-dependent kinase 5 activator 1 (Homo …; 0.01% of 330,000 active; Recombinant CDK5/p35, ADP-Glo luminescence, 60 min; AID 488839, 2010;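 active = highest replicate inhibition of at least 50% and at least 75% of replicates reaching 50%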
GSK3 alpha inh – blockers of GSK3A enzyme activity – biochemical, luminescence, cell-free homogeneous, HTS, primary screen; 0.1% of 320,000 active; AID 2650, 2010; Glycogen synthase kinase-3 alpha (Homo sapiens), P49840; inhibition, % at 10 µM; GSK-3 alpha kinase, ADP-Glo luminescence, 60 min;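 active = more than half of replicates show inhibition above 20%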;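 also: GST-tagged GSK-3 alpha with peptide substrate and 25 µM ATP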
STK33 kinase inh – inhibitors of purified STK33 kinase, primary screen, biochemical, ADP-Glo luminescence, homogeneous, cell-free; Serine/threonine-protein kinase 33 (Homo sapiens), Q9BYT3; MBP phosphorylation; inhibition, % at 10 µM; 0.073% of 320,000 active; AID 2661, 2010;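 active = inhibition at or above 25%, using the most active replicate where run in duplicate; inactive = inhibition below 25%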
HIV Env fusion – inhibitors of HIV-1 Env-driven cell-cell fusion, primary screen, HeLa-JRFL effector, CEM21 target cells, luciferase | inhibition, % at 12.3 µM | 1.1% of 360,000 active | AID 651610, 2012;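 active = mean replicate inhibition score of at least 50 and every replicate individually at or above 50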
GSK3beta inhib – human GSK3beta kinase inhibitors, primary screen, biochemical, cell-free homogeneous, HTS; activity score (negative = inhibition), % at 10 µM; AID 2097, 2009; 0.038% of 300,000 active; Glycogen synthase kinase-3 beta (Homo sapiens), P49841; GST-GSK3beta kinase, ADP-Glo luminescence, 60 min; hits give low values;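 active = more than half of replicate wells score below -50%, meaning over 50% inhibition versus plate controls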
Target sequence (P49841 whole entry, looked up): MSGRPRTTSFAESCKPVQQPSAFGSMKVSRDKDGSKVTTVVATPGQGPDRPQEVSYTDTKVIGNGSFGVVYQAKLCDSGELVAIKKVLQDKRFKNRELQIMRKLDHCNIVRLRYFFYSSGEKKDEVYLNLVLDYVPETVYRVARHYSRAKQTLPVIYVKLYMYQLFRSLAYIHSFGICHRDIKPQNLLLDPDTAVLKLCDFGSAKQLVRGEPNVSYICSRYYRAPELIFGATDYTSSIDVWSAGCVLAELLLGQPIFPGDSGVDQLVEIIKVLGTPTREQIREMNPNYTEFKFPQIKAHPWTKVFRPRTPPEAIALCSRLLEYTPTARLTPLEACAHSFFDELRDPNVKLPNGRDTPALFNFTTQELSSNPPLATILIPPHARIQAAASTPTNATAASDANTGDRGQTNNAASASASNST
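test system = GST-tagged human GSK3beta kinase, cell-free | reagent = 25 µM ATP with peptide substrate | dosing = one dose of 10 µM per compound | schedule = 60 min reaction, RT | detection = luminescent ADP-Glo measurement of ADP formed | control set = DMSO neutral wells and GW8510 at 20 µM as positive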
Hits are given with their value; . = inactive; ? = inconclusive; / = not tested or not shown; [ ] = remark or other dose.

SMILES | GSIS activator | CDK5 inh | GSK3 alpha inh | STK33 kinase inh | HIV Env fusion | GSK3beta inhib
C[C@H]1CN([C@@H](C)CO)C(=O)c2cccc(NC(=O)Nc3ccc(C(F)(F)F)cc3)c2O[C@@H]1CN(C)Cc1ccc(C(F)(F)F)cc1 | . | / | / | / | ? | /
Cc1ccc(-c2nn3c(C)nnc3s2)cc1NC(=O)c1ccc(-c2ccc(Cl)cc2Cl)o1 | . | . | . | . | 114.6 | /
COc1ccc(/C=N/OCC(=O)Nc2cc(C)on2)cc1OC | . | . | . | . | . | .
O=C(C[C@@H]1CC[C@@H]2[C@H](COC[C@H](O)CN2CCc2ccccc2)O1)N1CCC(Cc2ccccc2)CC1 | . | / | / | / | / | /
O=C1c2cccc(OCc3ccc(F)cc3)c2CCN1Cc1ccccc1 | . | . | . | . | 77 | .
COc1ccc(C(=O)c2sc(Nc3ccccc3)nc2C)cc1 | . | . | . | . | . | .
CCn1c(/C=C/N(C)c2ccccc2)[n+](CC)c2ccc(Cl)cc21 | . | . | . | . | 70 | .
CCCNC(=O)C[C@H]1C[C@H]2c3cc(NC(=O)c4cccnc4)ccc3O[C@H]2[C@@H](CO)O1 | . | / | / | / | . | /
CCOc1ccccc1C=C1SC(=S)NC1=O | . | . | / | / | 78 | /
CCCOc1ccc(C(=O)NNC(=S)NC(=O)CC)cc1 | / | . | . | . | 60 | .
O=S(=O)(c1ccccc1Cl)N1CCCC1c1nc(-c2ccc(Cl)cc2)no1 (configuration not stated) | / | . | / | . | 82 | .
O=C(C[C@H]1C[C@H]2c3cc(NS(=O)(=O)c4ccc(F)cc4)ccc3O[C@H]2[C@@H](CO)O1)NCc1ccc(-c2ccccc2)cc1 | . | / | / | / | . | /
COc1ccccc1CNC(=O)C[C@@H]1C[C@H]2c3cc(NC(=O)c4ccc5c(c4)OCO5)ccc3O[C@H]2[C@H](CO)O1 | . | / | / | / | . | /
CCN(CC)C(=O)[C@H]1C[C@H](CC(=O)NCC23CC4CC(CC(C4)C2)C3)C(=O)N2CCc3c([nH]c4ccc(Cl)cc34)[C@]12C | . | . | / | / | 65 | /
COC(=O)C1=C(C)N(Cc2ccccc2)C(=NCc2ccccc2)N[C@H]1c1cccc(C(F)(F)F)c1 | / | . | . | . | / | /
Cc1noc(C)c1NC(=O)Nc1ccc2c(c1)CC(=O)N([C@@H](C)CO)C[C@@H](C)[C@H](CN(C)C(=O)Nc1ccc(F)cc1)O2 | . | / | / | / | . | /
CCCCc1nn(-c2cc(Cl)ccc2OC)c2c1C(=O)CC(C)(C)C2 | . | . | . | . | 57 | .
COc1ccccc1C#Cc1ccc([C@H]2[C@@H](C#N)N(C(=O)C3CCCC3)[C@H]2CO)cc1 | . | / | / | / | / | /
COc1ccc(Cc2nnc(-c3ccccc3)o2)cc1 | 46 | . | . | . | . | .
CC(C)NC(=O)N(C)C[C@@H]1Oc2ccc(NC(=O)CCC(F)(F)F)cc2CC(=O)N([C@H](C)CO)C[C@@H]1C | . | / | / | / | / | /
COc1cc(CC(=O)O)c([N+](=O)[O-])cc1OC | . | . | . | . | . | .
Cc1ccn2c(NC3CCCCC3)c(-c3cccc(-c4cccc(Cl)c4)c3)nc2c1 | . | . | . | . | 70 | .
Cc1ccc(NC(=O)C2CCC(CNc3c(N4CCC(C)CC4)c(=O)c3=O)CC2)cc1F (configuration not stated) | . | . | . | . | 58.5 | .
C=CCN=C1CC(C)(C)C(C(=O)OC)C(O)=C1C(=O)CCC (configuration not stated) | 73 | . | . | . | . | .
